pEC50, pIC50: −log10 of the molar value.
Experiments:
[1] = biological target: T1, 5-hydroxytryptamine receptor 1A (Homo sapiens, UniProt P08908); assay: Compound was tested for the displacement of [3H]5-HT binding to cloned 5-hydroxytryptamine 1A receptor stably expressed in CHO cells; format: cell-based
T1 sequence (P08908 whole entry): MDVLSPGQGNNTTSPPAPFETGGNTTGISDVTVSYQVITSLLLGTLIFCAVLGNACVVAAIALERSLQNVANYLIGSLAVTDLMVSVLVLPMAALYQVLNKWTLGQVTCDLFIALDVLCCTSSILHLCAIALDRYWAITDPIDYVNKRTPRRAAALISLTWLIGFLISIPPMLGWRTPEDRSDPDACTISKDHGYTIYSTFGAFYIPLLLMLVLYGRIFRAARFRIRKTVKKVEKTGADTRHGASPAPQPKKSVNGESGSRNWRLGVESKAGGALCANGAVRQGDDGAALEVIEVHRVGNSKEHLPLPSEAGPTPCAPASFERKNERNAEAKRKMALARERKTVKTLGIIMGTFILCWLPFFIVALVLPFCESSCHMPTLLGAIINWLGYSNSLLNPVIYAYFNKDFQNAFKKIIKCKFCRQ

[2] = biological target: 5-hydroxytryptamine receptor 1E (Homo sapiens, UniProt P28566); assay: Compound was tested for the displacement of [3H]5-HT binding to cloned human 5-hydroxytryptamine 1E receptor stably expressed in CHO cells; format: cell-based
Chain of 5-hydroxytryptamine receptor 1E (P28566 whole entry): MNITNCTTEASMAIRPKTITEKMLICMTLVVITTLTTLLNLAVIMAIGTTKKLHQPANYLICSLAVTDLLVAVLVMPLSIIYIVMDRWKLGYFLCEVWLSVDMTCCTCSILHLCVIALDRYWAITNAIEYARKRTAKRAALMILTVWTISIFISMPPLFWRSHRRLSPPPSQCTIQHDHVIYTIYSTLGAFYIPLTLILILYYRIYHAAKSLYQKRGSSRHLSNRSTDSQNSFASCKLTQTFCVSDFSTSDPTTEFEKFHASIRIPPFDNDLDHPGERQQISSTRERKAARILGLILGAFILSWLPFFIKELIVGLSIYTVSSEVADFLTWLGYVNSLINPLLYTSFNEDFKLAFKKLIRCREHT

[3] = biological target: 5-hydroxytryptamine receptor 7 (Rattus norvegicus, UniProt P32305); assay: Compound was tested for the displacement of [3H]5-HT binding to cloned rat 5-hydroxytryptamine 7 receptor stably expressed in CHO cells; format: cell-based
Chain of 5-hydroxytryptamine receptor 7 (P32305 whole entry): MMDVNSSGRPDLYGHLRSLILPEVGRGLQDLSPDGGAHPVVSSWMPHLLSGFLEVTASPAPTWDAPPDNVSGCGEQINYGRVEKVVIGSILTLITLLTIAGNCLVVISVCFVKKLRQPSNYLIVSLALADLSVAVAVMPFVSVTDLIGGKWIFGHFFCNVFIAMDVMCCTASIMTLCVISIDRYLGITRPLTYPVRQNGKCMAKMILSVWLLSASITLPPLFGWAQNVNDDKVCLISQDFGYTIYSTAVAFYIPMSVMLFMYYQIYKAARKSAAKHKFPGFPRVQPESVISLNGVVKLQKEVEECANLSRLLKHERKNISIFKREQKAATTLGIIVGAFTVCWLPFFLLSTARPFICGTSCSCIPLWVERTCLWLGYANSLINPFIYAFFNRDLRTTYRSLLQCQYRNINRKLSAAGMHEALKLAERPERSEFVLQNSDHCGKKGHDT

[4] = biological target: 5-hydroxytryptamine receptor 1D (Homo sapiens, UniProt P28221); assay: Agonist-induced [35S]- GTPgammaS binding in CHO cells stably transfected with 5-hydroxytryptamine 1D receptor; format: cell-based
Chain of 5-hydroxytryptamine receptor 1D (P28221 whole entry): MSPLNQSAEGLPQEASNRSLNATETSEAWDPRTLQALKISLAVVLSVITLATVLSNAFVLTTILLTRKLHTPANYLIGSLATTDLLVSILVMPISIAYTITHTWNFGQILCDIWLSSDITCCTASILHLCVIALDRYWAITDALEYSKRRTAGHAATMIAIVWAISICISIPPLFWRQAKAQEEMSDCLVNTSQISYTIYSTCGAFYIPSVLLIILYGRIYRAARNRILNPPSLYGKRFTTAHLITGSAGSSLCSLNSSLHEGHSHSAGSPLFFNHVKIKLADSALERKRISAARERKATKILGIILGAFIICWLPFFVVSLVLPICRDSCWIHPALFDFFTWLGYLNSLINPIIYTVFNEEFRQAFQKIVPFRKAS
In short: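 Membranes from thawed CHO cells with human 5-HT1D, prepared in ice-cold 20 mM Hepes/EDTA at pH 7.4, spun at 40000g. Assay buffer: 100 mM NaCl, 10 mM MgCl2, 0.1% ascorbate, 10 μM pargyline. GDP 100 μM plus drug, 20 min at 30 °C, then ice 15 min. Then 100 pM [35S]GTPγS, 30 min at 30 °C, filtration. Emax is taken as % of maximal 5-HT response; duplicates, 2–5 occasions.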

[5] = biological target: 5-hydroxytryptamine receptor 6 (Rattus norvegicus, UniProt P31388); assay: Compound was tested for the displacement of [3H]5-HT binding to cloned rat 5-hydroxytryptamine 6 receptor stably expressed in CHO cells; format: cell-based
Chain of 5-hydroxytryptamine receptor 6 (P31388 whole entry): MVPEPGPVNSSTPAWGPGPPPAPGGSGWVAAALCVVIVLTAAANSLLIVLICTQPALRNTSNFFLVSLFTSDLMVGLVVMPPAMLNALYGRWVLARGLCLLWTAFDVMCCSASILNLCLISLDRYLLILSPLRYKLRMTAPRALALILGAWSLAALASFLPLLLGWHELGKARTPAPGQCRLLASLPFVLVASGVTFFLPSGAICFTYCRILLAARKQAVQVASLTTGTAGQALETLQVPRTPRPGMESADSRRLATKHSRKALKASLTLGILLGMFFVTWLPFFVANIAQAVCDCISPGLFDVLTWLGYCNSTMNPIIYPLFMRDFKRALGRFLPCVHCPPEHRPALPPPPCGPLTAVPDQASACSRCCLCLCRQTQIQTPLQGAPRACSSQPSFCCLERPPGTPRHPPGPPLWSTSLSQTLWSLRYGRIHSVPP

[6] = biological target: T2, 5-hydroxytryptamine receptor 1F (Homo sapiens, UniProt P30939); assay: Compound was tested for the displacement of [3H]5-HT binding to cloned human 5-hydroxytryptamine 1F receptor stably expressed in CHO cells; format: cell-based
T2 sequence (P30939 whole entry): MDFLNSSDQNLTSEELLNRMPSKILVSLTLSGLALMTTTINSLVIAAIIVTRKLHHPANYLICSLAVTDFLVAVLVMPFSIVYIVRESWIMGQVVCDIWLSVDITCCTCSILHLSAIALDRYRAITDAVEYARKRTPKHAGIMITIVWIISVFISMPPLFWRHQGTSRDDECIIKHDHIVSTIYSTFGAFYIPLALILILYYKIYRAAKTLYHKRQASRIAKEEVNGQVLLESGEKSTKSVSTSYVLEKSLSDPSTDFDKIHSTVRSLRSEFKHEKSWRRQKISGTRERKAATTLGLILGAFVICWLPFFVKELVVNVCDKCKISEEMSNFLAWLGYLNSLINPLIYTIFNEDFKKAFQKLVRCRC

[7] = biological target: 5-hydroxytryptamine receptor 2A (Homo sapiens, UniProt P28223); assay: Compound was tested for the displacement of [3H]5-HT binding to cloned human 5-hydroxytryptamine 2A receptor stably expressed in CHO cells; format: cell-based
Chain of 5-hydroxytryptamine receptor 2A (P28223 whole entry): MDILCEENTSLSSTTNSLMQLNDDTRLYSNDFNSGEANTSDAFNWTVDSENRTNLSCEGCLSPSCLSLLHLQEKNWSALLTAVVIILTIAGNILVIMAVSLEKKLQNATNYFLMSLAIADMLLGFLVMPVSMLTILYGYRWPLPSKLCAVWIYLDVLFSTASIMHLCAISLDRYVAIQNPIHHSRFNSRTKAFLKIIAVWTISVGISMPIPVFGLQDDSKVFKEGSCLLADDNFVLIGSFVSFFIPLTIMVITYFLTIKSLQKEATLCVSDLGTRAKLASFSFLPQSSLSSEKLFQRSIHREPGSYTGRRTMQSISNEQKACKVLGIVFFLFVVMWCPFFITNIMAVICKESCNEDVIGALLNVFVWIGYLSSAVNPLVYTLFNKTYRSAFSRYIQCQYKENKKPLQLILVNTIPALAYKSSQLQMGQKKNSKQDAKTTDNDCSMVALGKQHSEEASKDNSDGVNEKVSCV

[8] = Ratio of IC50 for human 5-HT1B to human 5-HT1D receptors
[9] = biological target: 5-hydroxytryptamine receptor 1B (Homo sapiens, UniProt P28222); assay: Displacement of [3H]5-HT binding to cloned 5-hydroxytryptamine 1B receptor stably expressed in CHO cells; format: cell-based
Chain of 5-hydroxytryptamine receptor 1B (P28222 whole entry): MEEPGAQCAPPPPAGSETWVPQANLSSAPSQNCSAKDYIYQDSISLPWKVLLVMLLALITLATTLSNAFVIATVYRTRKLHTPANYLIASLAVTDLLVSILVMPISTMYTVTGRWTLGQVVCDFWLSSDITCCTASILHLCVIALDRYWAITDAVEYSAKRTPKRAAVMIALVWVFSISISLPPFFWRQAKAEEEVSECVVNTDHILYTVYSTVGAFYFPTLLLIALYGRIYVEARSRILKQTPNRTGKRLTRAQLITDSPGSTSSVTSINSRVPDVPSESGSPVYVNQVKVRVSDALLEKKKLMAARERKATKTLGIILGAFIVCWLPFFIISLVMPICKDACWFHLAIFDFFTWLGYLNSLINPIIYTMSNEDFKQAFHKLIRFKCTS
In short: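 Membranes from thawed CHO cells with human 5-HT1B or 5-HT1D, washed in 50 mM Tris-HCl pH 7.7, preincubated 10 min at 37 °C to remove endogenous 5-HT. Buffer holds 0.1% ascorbate, 10 μM pargyline and 4 mM CaCl2. Uses 2.0 nM [3H]5-HT, 30 min at 37 °C; 10 μM 5-HT defines nonspecific binding. Filtration; IC50 by nonlinear regression; duplicates, 2–5 occasions.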

[10] = biological target: 5-hydroxytryptamine receptor 5A (Homo sapiens, UniProt P47898); assay: Compound was tested for the displacement of [3H]5-HT binding to cloned human 5-hydroxytryptamine 5A receptor stably expressed in CHO cells; format: cell-based
Chain of 5-hydroxytryptamine receptor 5A (P47898 whole entry): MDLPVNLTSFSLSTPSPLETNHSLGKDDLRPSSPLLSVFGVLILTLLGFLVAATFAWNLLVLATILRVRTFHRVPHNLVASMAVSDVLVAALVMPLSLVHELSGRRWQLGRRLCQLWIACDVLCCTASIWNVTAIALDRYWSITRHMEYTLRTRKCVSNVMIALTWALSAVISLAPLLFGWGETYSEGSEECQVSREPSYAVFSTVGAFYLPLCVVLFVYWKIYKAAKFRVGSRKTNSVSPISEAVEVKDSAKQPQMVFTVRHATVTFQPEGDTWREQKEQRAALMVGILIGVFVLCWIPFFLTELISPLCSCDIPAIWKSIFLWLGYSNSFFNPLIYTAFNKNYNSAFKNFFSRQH

- pIC50 [1]: 7.18
- pIC50 [2]: < 5.00
- pIC50 [3]: 6.27
- pEC50 [4]: 9.10
- pIC50 [5]: < 5.00
- pIC50 [6]: < 5.00
- pIC50 [7]: 5.96
- Selectivity [8]: 170
- pIC50 [9]: 6.82
- pIC50 [10]: < 5.00
Structure (SMILES): OC[C@H](NC1CCN(CCCc2c[nH]c3ccc(-n4cnnc4)cc23)CC1)c1ccc(F)cc1
